High-throughput results: PubChem, several laboratories
Hits are enriched below; roughly 1.5% of the tested compounds scored in any of these assays.
S1P4 agonist: human S1P4 receptor agonism; S1P4-expressing cell line, agonist reporter assay; 220,000 compounds, 0.35% hits; activation, % at 4.98 µM; AID 1509; O95977; in the data active = activation above about 11%
Target sequence (O95977 whole entry, looked up): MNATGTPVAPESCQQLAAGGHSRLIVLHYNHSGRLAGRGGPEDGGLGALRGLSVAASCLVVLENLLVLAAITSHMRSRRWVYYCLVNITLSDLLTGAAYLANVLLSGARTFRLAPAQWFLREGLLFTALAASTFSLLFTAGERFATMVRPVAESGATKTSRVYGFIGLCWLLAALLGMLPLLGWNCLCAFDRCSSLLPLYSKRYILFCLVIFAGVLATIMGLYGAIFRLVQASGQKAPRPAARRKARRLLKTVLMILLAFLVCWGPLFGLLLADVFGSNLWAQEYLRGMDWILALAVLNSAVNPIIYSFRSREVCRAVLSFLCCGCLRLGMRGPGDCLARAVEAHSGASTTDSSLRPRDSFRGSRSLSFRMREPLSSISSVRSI
Tb hexokinase: blocks Trypanosoma brucei hexokinase 1 activity; recombinant TbHK1, G6PDH-coupled NADH A340; 220,000 compounds, 0.11% hits; inhibition, % at 10 µM;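 active = inhibition of 50% or more in the single-dose primary screen; inactive = inhibition below 50%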
zVAD death inh: L929 zVAD cell death inhibition; L929 zVAD necroptosis rescue, ATP luminescence, 24 h; with zVAD 60 µM; viability rescue, % at 10 µM; 220,000 compounds, 0.38% hits;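 active = activation, scaled between plate controls, above about 75%, limit read from the data; inactive = activation under that limit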
TNF necrop inh: blocks TNF-alpha induced death of Jurkat FADD-/- cells; 220,000 compounds, 0.068% hits; AID 463075; Jurkat FADD-/- TNF necroptosis rescue, ATP luminescence, 24 h; 0 = TNF only, 100 = no-TNF cells; activation (protection from cell death), % at 10 µM;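 active = activation, meaning protection from cell death, of at least 50% relative to plate controls; inactive = activation below 50%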;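 also: necroptosis triggered by 40 ng/mL TNF-alpha added together with compound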
S1P4 antag: antagonists of human S1P4 receptor | AID 1510 | 220,000 compounds, 0.26% hits | O95977 | inhibition, % at 4.98 µM | S1P4-expressing cells, antagonist mode, reporter read-out; in the data active = inhibition above about 29%
Dynein transport: blocks dynein driven cargo transport along microtubules. 3617.4 mouse cells, GR-EGFP nuclear translocation imaging; test concentration mostly 20 µM; stimulated with dexamethasone, 1 µM; active compounds read low. z-score, hits read low. 220,000 compounds, 0.47% hits. AID 1381;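 active = plate z-score of nuclear minus cytoplasmic receptor signal below a set negative limit, without overly bright fluorescence or cell loss, cut at about -3.5 in these data, passing the limit was not always enough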;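 also: z-score of nuclear minus cytoplasmic ring GR-EGFP intensity difference per well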
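Buffer or medium: Induction medium lacking tetracycline, stripped serum | Also added: Dexamethasone agonist, 1.0 µM final, for 30 min | Timing: 48 h induction, 1 h compound, 30 min dex at 37 °C | Detection: Formaldehyde fixation, Hoechst nuclear stain, 10x automated fluorescence imaging | Measure: Nuclear versus cytoplasmic GR-EGFP signal, averaged per well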
S1P4 antag conf: confirmation of human S1P4 receptor antagonists; AID 1524; shares compounds with S1P4 antag; S1P4-expressing cell line, antagonist mode, reporter read-out; inhibition, % at 4.98 µM; 520 compounds, 71% hits; in the data active = inhibition above about 30%
S1P1 antagonist: blocks human S1P1, counter-screen for S1P4 antagonists. 520 compounds, 37% hits. inhibition, % at 4.98 µM. cell-based S1P1 antagonist counterscreen, inhibition. shares compounds with S1P4 antag; in the data active = inhibition above about 40%;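 also: receptor stimulated with S1P near its EC80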
A number is an active result; n = inactive; x = not tested or not shown.

SMILES	S1P4 agonist	Tb hexokinase	zVAD death inh	TNF necrop inh	S1P4 antag	Dynein transport	S1P4 antag conf	S1P1 antagonist
Cc1ccc(NC(=O)C(OC(=O)c2ccc(O)cc2)c2ccccc2)cc1Cl (configuration not stated)	n	n	n	n	n	n	x	x
CSc1nc(C)c(C(=O)C[n+]2ccc(C)cc2)cc1C#N	n	n	n	n	n	n	x	x
CC(=O)C1=C(O)C(=O)N(c2ccc(S(=O)(=O)Nc3nccs3)cc2)C1c1ccc(F)cc1 (configuration not stated)	n	n	n	n	n	n	x	x
Cc1oc(-c2cccc(Cl)c2)nc1CN1CCC(C(=O)NCCCN2CCCC2=O)CC1	n	n	n	n	n	n	x	x
CC(NC(=O)Cn1ncc(Cl)c(Cl)c1=O)C12CC3CC(CC(C3)C1)C2 (configuration not stated)	n	n	n	n	51	n	n	n
CCOC(=O)c1ccc(NC(=O)Cn2ncc(Cl)c(Cl)c2=O)cc1	n	n	n	n	37	-4.2	123	78
CCc1nnc(N/N=C/c2ccccc2F)n1N	n	n	n	n	93	n	n	n
COc1ccc(OC)c2c1C(=O)c1ccccc1C2=O	n	n	n	n	n	n	x	x
COc1ccc(NC(=O)Cn2ncc(Cl)c(Cl)c2=O)cc1S(=O)(=O)N1CCOCC1	n	n	n	n	33	n	n	n
N#CCSc1nnc(SCC#N)s1	n	n	n	n	32	n	n	n
Cc1cc(=O)[nH]c2ccccc12	n	n	n	n	n	n	x	x
O=S(=O)(c1ccc(Br)c2nsnc12)N1CCOCC1	n	n	x	n	79	n	39	n
CNC(=O)c1ccc(=O)n(Cc2cccc(C(F)(F)F)c2)c1	n	n	n	n	n	n	x	x
Cc1cccc(N=C2NC(=O)/C(=C/c3cccn3C)S2)c1C	n	n	n	n	36	n	n	n
N#CCCN1CCN(Cc2cc(-c3ccccc3)ccc2O)CC1	n	n	n	n	39	n	n	n
Cc1cccc(-n2ccnc2CN2CCC(CO)(Cc3ccccc3)CC2)c1	n	n	n	n	n	n	x	x
CC(=O)c1ccc(NC(=O)CSc2ccsc2[N+](=O)[O-])cc1	n	n	n	n	n	n	x	x
S=C1Cc2ccccc2N1	n	n	n	n	34.8	n	110.0	44.1
Cn1c(-c2c(N)n(CCc3ccccc3)c3nc4ccccc4nc23)nc2ccccc21	n	n	n	n	n	n	x	x
COc1ccccc1C(c1nnnn1C(C)(C)C)N1CCCCCC1 (configuration not stated)	n	n	n	n	32	n	n	n
COc1cc2c3nnc(-c4ccc(F)cc4)c-3cn(Cc3ccccc3)c2cc1OC	n	n	n	n	41	n	85	120
CC(C)c1nnc(NC(=O)CCS(=O)(=O)c2nc(-c3cccs3)cc(C(F)(F)F)n2)s1	n	n	n	n	50	n	109	54
CNC(=O)NC(=O)CSc1ccc(NC(C)=O)cc1	n	n	n	n	n	n	x	x
O=c1cc(CSCc2ccc(Cl)cc2)[nH]c(=O)[nH]1	n	n	n	n	n	n	x	x
Cc1ccc(S(=O)(=O)N(C)C)cc1-n1c(SCC(=O)Nc2ccccc2)nc2ccccc2c1=O	n	n	n	n	n	n	x	x
SMILES	S1P4 agonist	Tb hexokinase	zVAD death inh	TNF necrop inh	S1P4 antag	Dynein transport	S1P4 antag conf	S1P1 antagonist
CCc1nnc(N/N=C/c2ccccc2Cl)n1N	n	n	n	n	40	n	n	n
Cc1ccc(NC(=O)C2=C(c3ccccc3)S(=O)(=O)CCS2(=O)=O)cc1	n	n	n	n	45	n	108	n
O=C(CCCn1c(=O)oc2ccccc21)NC1CCCCCC1	n	n	n	n	n	n	x	x
COc1ccccc1Nc1nc(=O)[nH]nc1C	n	n	n	n	n	n	x	x
CCC(C)C(=O)N1CCc2cc(-c3csc(N)n3)ccc21 (configuration not stated)	n	n	n	n	41	n	n	52
Cc1ccc(/C=C(\C#N)C(=O)N2CCCC2)c(C)c1	n	n	n	n	n	n	x	x
O=C(Nc1nccs1)c1ccc2nccnc2c1	n	n	n	n	n	n	x	x
